Bridges are numbered along the chain shown (N, C = ends). Where no end group is shown, it is not given here.
How the values were obtained:
[1] = tested on: tested Gram-positive bacteria; test: Geometric mean of MICs and TI, Gram-positive bacteria; type: cell-based; conditions: geometric mean of the MICs against tested Gram-positive bacteria
Outline: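 Broth dilution against S. aureus NCTC 10788, MRSA NCTC 12493 and E. faecalis NCTC 12697. Overnight cultures subcultured to OD550 0.23 (about 1×10^8 cfu/ml), then diluted to 5×10^5 cfu/ml. Test compound at 1–128 μM, 37 °C, 18 h, growth read at 550 nm. MIC = lowest concentration with no growth. Three independent runs in triplicate. Geometric mean taken across the MICs.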

E. coli 8739 = test: Salt sensitivity assay; type: cell-based, Escherichia coli; conditions: three independent repeats
Outline: (§1)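 MIC/MBC measured in MHB supplemented with salts, including 150 mM NaCl, 2 mM CaCl₂ or 1 mM MgCl₂. Gram-negative cultures subcultured to OD550 0.4, then diluted to 5×10^5 cfu/ml. Test compound 1–128 μM, 37 °C, 18 h, growth at 550 nm. MBC: wells spotted on agar for 18 h at 37 °C; lowest concentration with no colonies. Three independent repeats.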

E. coli 13846 = test: Salt sensitivity assay; type: cell-based, Escherichia coli; conditions: three independent repeats
Outline: as §1

E. coli 2340 [2] = test: Salt sensitivity assay; type: cell-based, Escherichia coli; conditions: three independent repeats
Outline: as §1

[3] = tested on: E. coli 8739, E. coli 13846, and E. coli 2340; test: Time-killing kinetic assay; type: cell-based, Escherichia coli
Outline: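 E. coli at 10^6 CFU/ml mixed with test compound at 1×, 2× or 4× MIC. 10 µl aliquots taken into PBS at 0, 5, 10, 20, 30, 60, 90, 120 and 180 min and plated on agar. Colonies counted after 24 h incubation. Three independent sessions, three replicates each.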

[4] = tested on: three tested E. coli strains; test: NPN assay, outer membrane permeabilisation; type: cell-based, Escherichia coli; conditions: 1 × MIC, 2 × MIC, 4 × MIC; 37 °C, 2 h
Outline: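 Log-phase E. coli pelleted at 3000g for 10 min and washed three times in 5 mM HEPES pH 7.2 with 5 mM glucose. Resuspended at 1×10^7 CFU/ml with NPN and test compound at 1×, 2× or 4× MIC. Incubated at 37 °C for 2 h, then fluorescence read at […]. Melittin set 100 % and buffer 0 % permeability. Three independent runs.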

[5] = tested on: E. coli plasmid DNA (pBR322); test: DNA binding assay; parameters: species or system Escherichia coli; conditions: 100 ng plasmid DNA, 37 °C, 1 h, agarose gel electrophoresis
Outline: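 Gel retardation: test compound (final 1–32 μM) incubated with 100 ng E. coli plasmid DNA at 37 °C for 1 h. Buffer: 1 mM EDTA, 10 mM Tris-HCl pH 8.0, 5 % glucose, 50 μg/ml BSA, 20 mM KCl. Resolved by agarose gel electrophoresis in 1 × TAE. A known DNA-binding peptide at equal concentrations served as control.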

E. coli 2340 [6] = test: In vivo antibacterial study, G. mellonella larvae model; parameters: species or system Galleria mellonella; conditions: five days; 10, 20, 40 mg/kg; ten larvae per group
Outline: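 Galleria mellonella larvae injected in the last right proleg with E. coli suspension (1×10^7 CFU/ml). Test compound given 1 h later at 10, 20 or 40 mg/kg. Larvae kept at 37 °C for five days, survival scored daily, ten larvae per group. Rifampin 20 mg/kg was the positive control and sterile PBS the negative control. Three independent experiments.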

[7] = Secondary structure analysis by CD spectrometry; type: physicochemical; conditions: for α helix (%) NH4AC: 50 µM peptide in 10 mM NH4AC; for α helix (%) NH4AC / α helix (%) TFE: CD 190 to 260 nm, K2D3 estimate; for α helix (%) TFE: 50 µM peptide in 50 % TFE (v/v, in 10 mM NH4AC)
Outline: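 CD spectra of test compound (final 50 µM) in 10 mM ammonium acetate, in 50 % TFE (v/v, in 10 mM ammonium acetate), or with LPS O26:B6 (100 µM) in 10 mM ammonium acetate. Scanned 190–260 nm at 100 nm/min, 1 nm bandwidth, 0.5 nm data pitch. Helix content estimated with K2D3.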

tested E. coli strains = test: ONPG assay, inner membrane permeabilisation; type: cell-based, Escherichia coli; conditions: E. coli 8739
Outline: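 E. coli grown in LB with 2 % lactose to log phase, then pelleted. Incubated with test compound while absorbance at 460 nm was monitored continuously at 37 °C. Untreated cells, melittin and solvent-only groups included. Three independent runs, three replicates each.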

## FFPKVAGVAAKVLKKFCTISKKC (disulfide 17-23 (inferred)) [des-Ala^16-[Lys^4]brevinin−1pl]
[1]
  GM G+: 80.63 µM
E. coli 8739; 4 µM FeCl3 in MHB medium
  MBC: 2 /2
  MIC: 2 /2
E. coli 8739; 6 µM NH4Cl in MHB medium
  MBC: 2 /2
  MIC: 2 /2
E. coli 8739; 8 µM ZnCl2 in MHB medium
  MBC: 2 /2
  MIC: 2 /2
E. coli 8739; 1 mM MgCl2 in MHB medium
  MBC: 32 /32
  MIC: 32 /32
E. coli 8739; 2 mM CaCl2 in MHB medium
  MBC: 8 /8
  MIC: 8 /8
E. coli 8739; 4.5 mM KCl in MHB medium
  MBC: 2 /2
  MIC: 2 /2
E. coli 8739; 150 mM NaCl in MHB medium
  MBC: 4 /4
  MIC: 4 /4
E. coli 8739; Control, MHB medium
  MBC: 2 /2
  MIC: 2 /2
E. coli 13846; 4 µM FeCl3 in MHB medium
  MBC: 8 /8
  MIC: 8 /8
E. coli 13846; 6 µM NH4Cl in MHB medium
  MBC: 8 /8
  MIC: 8 /8
E. coli 13846; 8 µM ZnCl2 in MHB medium
  MBC: 8 /8
  MIC: 8 /8
E. coli 13846; 1 mM MgCl2 in MHB medium
  MBC: 16 /16
  MIC: 16 /16
E. coli 13846; 2 mM CaCl2 in MHB medium
  MBC: 64 /64
  MIC: 64 /64
E. coli 13846; 4.5 mM KCl in MHB medium
  MBC: 8 /8
  MIC: 8 /8
E. coli 13846; 150 mM NaCl in MHB medium
  MBC: 8
  MIC: 4
E. coli 13846; Control, MHB medium
  MBC: 4 /4
  MIC: 4 /4
E. coli 2340 [2]; 4 µM FeCl3 in MHB medium
  MBC: 4 /4
  MIC: 4 /4
E. coli 2340 [2]; 6 µM NH4Cl in MHB medium
  MBC: 4 /4
  MIC: 4 /4
E. coli 2340 [2]; 8 µM ZnCl2 in MHB medium
  MBC: 4 /4
  MIC: 4 /4
E. coli 2340 [2]; 1 mM MgCl2 in MHB medium
  MBC: 8 /8
  MIC: 8 /8
E. coli 2340 [2]; 2 mM CaCl2 in MHB medium
  MBC: 16 /16
  MIC: 16 /16
E. coli 2340 [2]; 4.5 mM KCl in MHB medium
  MBC: 2 /2
  MIC: 2 /2
E. coli 2340 [2]; 150 mM NaCl in MHB medium
  MBC: 4 /4
  MIC: 4 /4
E. coli 2340 [2]; Control, MHB medium
  MBC: 4 /4
  MIC: 4 /4
[3]; 4 × MIC
  bacteria eradication at 4 × MIC: almost immediate bacteria eradication upon contact
[3]; 10^6 CFU/ml, peptide 1 × MIC to 4 × MIC, sampled 0 to 180 min, colony count
  time to eradicate all cells: ≤ 10 min
[3]; at their MICs, three types of E. coli
  time to completely clear the bacteria: ≤ 1 h
[4]
  outer membrane permeabilisation of the tested E. coli strains: did not induce significant changes
[5]
  concentration of complete retardation of plasmid DNA: 16 µM
E. coli 2340 [6]
  survival rate of infected larvae: 90%
[7]
  α helix (%) NH4AC: 31.95%
  α helix (%) TFE: 95.28%
[7]; LPS (O26:B6, 100 µM) in 10 mM NH4AC, CD, K2D3 prediction
  α helix content in the presence of LPS: 95.44%
Tested E. coli strains
  changes in OD values in the ONPG assay (release of cytoplasmic beta-galactosidase): did not induce obvious changes in OD values

## FFPKVAGVAAKV_KK_FCTISKKC (disulfide) [des-Leu^13, Ala^16-[Lys^4]brevinin−1pl]
[1]
  GM G+: 256 µM
[7]
  α helix (%) NH4AC: 34.65%
  α helix (%) TFE: 95.28%

— paper PMC11437748 (Computational and Structural Biotechnology Journal, 2024)
